Data as given in PubChem BioAssay.
Activity calls are given as the source filed them.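 How the source made its calls, unless noted: active means viability at or below 30% in both replicate assays; inconclusive means viability at or below 30% in just one of the two assays; inactive means the rest.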

How the values were obtained:
[1] = SK-BR-3 cell growth inhibitors, pilot screen, 24 h, human (AID 572;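 active means viability at or below 10% of carrier control in both of two separate runs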;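 further: compound exposure lasted between 18 and 24 h rather than exactly 24 h; 100% = carrier-treated control wells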); settings: SK-BR-3 viability, CellTiter-Glo luminescence, at 10 µM, stronger effect = lower value
[2] = HUVEC growth inhibition – cell-based, human, primary screen (AID 575); settings: HUVEC proliferation, CellTiter-Glo luminescence, 72 h; at 10 µM; stronger effect = lower value;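 further: 100% = median of untreated cell wells with 0.1% DMSO on each plate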
How it was run: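 system = HUVEC primary cells | amount = 1250 cells/well | buffer or medium = supplemented EBM, 2% fetal bovine serum | dosing = single-point 10 µM, DMSO 0.1% final | times = 72 h compound incubation | detection = CTG luminescence | read-out = % viability relative to median vehicle-well signal on each plate | control set = vehicle and MePR control wells | format = collagen-coated 384-well format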

[3] = growth inhibitors of H69AR lung tumor, primary screen, human, duplicate replicates (AID 580;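 active means viability at or under a set limit in both replicates, limit being median viability minus 3 SD, cut at about 48% in these data, passing the limit was not always enough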;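 further: 100% = mean luminescence of untreated wells and 0% = no signal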); settings: H69AR lung tumor cells viability, ATP luminescence, 72 h; at 10 µM; stronger effect = lower value
[4] = reversal of MRP1-mediated doxorubicin resistance, pilot screen, H69AR cells, doxorubicin co-treatment (AID 601;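 active means viability loss from added drug above about 55%, and viability with drug at most 40%, in both replicates, limit read from the data, passing the limit was not always enough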); settings: CellTiter-Glo, 72 h, at 10 µM; for differential viability (reversal): stronger effect = higher value
[5] = 384-well plate pilot, post-Golgi transport modulator project, inhibition of yeast transport mutant growth (AID 636; in the data active means inhibition above about 31%); settings: absorbance 615 nm, about 18 h, stronger effect = higher value
[6] = growth suppression of yeast trafficking mutant, preliminary HTS, modulators of trafficking downstream of Golgi apparatus project, 1536-format plate, OD 615 nm (AID 637; in the data active means inhibition above about 30%); settings: yeast transport mutant growth, absorbance 615 nm, 18 h; stronger effect = higher value
[7] = H69AR cells + 2 uM doxorubicin, measured here: viability with 2 uM doxorubicin, stronger effect = lower value
[8] = H69AR cells, compound alone cytotoxicity

Structure (SMILES)	viability [1]	viability [2]	viability [3]	differential viability (reversal) ([4]; H69AR cells + 2 uM doxorubicin)	viability [4, 7] [%]	viability [4, 8] [%]	inhibition [5]	inhibition [6]
O=C(Nc1ccon1)c1cc(-c2ccccc2)nc2ccccc12	91% (inactive)	104% (inactive)	96.2% (inactive)	-3.19% (inactive)	99.4	96.2	-5.95% (inactive)	-3.27% (inactive)
COc1ccccc1N1CCN(C(CNS(=O)(=O)c2cc(F)ccc2F)c2cccnc2)CC1 (centres undefined)	95% (inactive)	110% (inactive)	92.8% (inactive)	2.69% (inactive)	90.2	92.8	-2.97% (inactive)	4% (inactive)
Cc1c2cnn(CC(=O)N3CCN(c4ncccn4)CC3)c(=O)c2c(C)n1Cc1ccc(F)cc1	99% (inactive)	106% (inactive)	99.5% (inactive)	2.37% (inactive)	97.2	99.5	5.14% (inactive)	-4.73% (inactive)
CCN(CC)CCOC(=O)C1(c2ccc(OC)c(OC)c2)CCCC1	89% (inactive)	99.6% (inactive)	82.7% (inactive)	2.25% (inactive)	80.5	82.7	-5.14% (inactive)	1.45% (inactive)
CCOC(=O)CC(=O)CSc1nc(-c2cccnc2)ccc1C#N	118% (inactive)	98.6% (inactive)	68.4% (inactive)	-24% (inactive)	92.4	68.4	-3.97% (inactive)	0% (inactive)
Cc1ccc2nc(/C(C#N)=N/O)[nH]c2c1	115% (inactive)	84.9% (inactive)	78.2% (inactive)	-2.1% (inactive)	80.3	78.2	-4.53% (inactive)	0% (inactive)
O=C(CSc1nnc(COc2ccc(Cl)cc2)o1)OC1CCCCC1	106% (inactive)	95.5% (inactive)	102% (inactive)	6.06% (inactive)	95.9	102	4.66% (inactive)	-3.87% (inactive)
Cc1cc(NC(=O)Cc2c(F)cccc2Cl)no1	102% (inactive)	95.5% (inactive)	96% (inactive)	6.76% (inactive)	89.2	96	-7.26% (inactive)	3.64% (inactive)
CCOC(=O)C(C(C)=O)c1nc(C)nc2c1nnn2Cc1ccccc1Cl (centres undefined)	58% (inactive)	71.7% (inactive)	79.4% (inactive)	-9.73% (inactive)	89.1	79.4	1.08% (inactive)	-2.18% (inactive)
Cc1csc(SCCn2c(N3CCCC3)nc3c2c(=O)[nH]c(=O)n3C)n1	94% (inactive)	105% (inactive)	100% (inactive)	-4.86% (inactive)	105	100	-1.49% (inactive)	-2.55% (inactive)
OC1C=CSc2nc3ccccc3n21 (centres undefined)	83.5% (inactive)	79% (inactive)	66.8% (inactive)	-8.25% (inactive)	75	66.8	-5.68% (inactive)	1.8% (inactive)
O=C(Nc1cc(C(=O)N2CCCC2)ccc1N1CCCC1)c1ccccc1F	108% (inactive)	119% (inactive)	101% (inactive)	8.93% (inactive)	92	101	-8.13% (inactive)	-3.64% (inactive)
CCCN(CCC)C(=O)CC(c1ccc(F)cc1)c1ccco1 (centres undefined)	71% (inactive)	80.7% (inactive)	80.8% (inactive)	-6.06% (inactive)	86.8	80.8	-5.48% (inactive)	-0.91% (inactive)
CCOc1ccc(-c2nc(N)ncc2-c2ccccc2)c(O)c1	136% (inactive)	95.3% (inactive)	65.3% (inactive)	-14.3% (inactive)	79.6	65.3	-5.95% (inactive)	-8.1% (inactive)
Cc1noc(NS(=O)(=O)c2ccc(N)cc2)c1C	97% (inactive)	91% (inactive)	105% (inactive)	15.7% (inactive)	89.1	105	2.34% (inactive)	-1.5% (inactive)
Cc1ccc(Cl)cc1N1CCN(C(=O)CN2C(=O)c3cccc4cccc2c34)CC1	94.5% (inactive)	66.6% (inactive)	72.1% (inactive)	-4.18% (inactive)	76.3	72.1	-4.42% (inactive)	3.65% (inactive)
Brc1ccc2[nH]c3nc(SCCN4CCOCC4)nnc3c2c1	100% (inactive)	89.8% (inactive)	87% (inactive)	10.9% (inactive)	76.2	87	2.21% (inactive)	11.6% (inactive)
C[C@]12CC[C@@H]3c4ccc(O)cc4CC[C@H]3[C@@H]1CCC2=O	120% (inactive)	63.4% (inactive)	91.8% (inactive)	4.7% (inactive)	87.1	91.8	-1.56% (inactive)	0.5% (inactive)
